ChEMBL document CHEMBL1125347, “Synthesis of novel MPTP analogs as potential monoamine oxidase B (MAO-B) inhibitors” (J Med Chem, 1992)

Tests used:
[1] = target: T1, Amine oxidase [flavin-containing] B (Bos taurus, UniProt P56560); assay: Inhibitory constant against monoamine Oxidase(MAO-B).
T1 sequence (P56560 whole entry): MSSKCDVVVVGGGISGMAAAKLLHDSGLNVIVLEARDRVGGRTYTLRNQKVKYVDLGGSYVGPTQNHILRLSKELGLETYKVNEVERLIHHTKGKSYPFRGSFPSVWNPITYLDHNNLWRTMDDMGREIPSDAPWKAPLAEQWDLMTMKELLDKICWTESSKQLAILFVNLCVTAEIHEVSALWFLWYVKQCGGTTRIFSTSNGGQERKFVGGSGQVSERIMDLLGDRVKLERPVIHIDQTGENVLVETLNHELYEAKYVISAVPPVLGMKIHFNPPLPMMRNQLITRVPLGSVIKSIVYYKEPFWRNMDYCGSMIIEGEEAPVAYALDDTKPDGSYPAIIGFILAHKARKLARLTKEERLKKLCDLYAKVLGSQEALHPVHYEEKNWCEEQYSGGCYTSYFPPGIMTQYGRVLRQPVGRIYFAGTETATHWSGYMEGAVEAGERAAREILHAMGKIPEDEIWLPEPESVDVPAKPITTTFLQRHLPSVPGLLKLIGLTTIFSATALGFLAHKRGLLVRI

[2] = target: T1, Amine oxidase [flavin-containing] B; assay: Monoamine oxidase B Inactivation property expressed as inactivation constant (K inact).
[3] = Kinetic parameter Vmax (nm/min/unit of MAO-B) for the MAO-B catalyzed oxidation of the compound.; type: ADME
Procedure, shortened: (§1)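 Compound at 0.05-2.5 mM in 100 mM phosphate pH 7.4 was equilibrated 2 min at 37 °C, then 0.05 unit of purified beef liver MAO-B was added. Initial rates were followed by the rise in absorbance of the dihydropyridinium product. KM and Vmax came from Lineweaver-Burk plots. One unit converts 1 μmol benzylamine per min.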

[4] = Kinetic parameter KM (nM) for the MAO-B catalyzed oxidation of the compound.; type: ADME; procedure, shortened: as §1
[5] = target: T1, Amine oxidase [flavin-containing] B; assay: MAO-B Inactivation property expressed as inactivation constant (K inact).
[6] = target: T1, Amine oxidase [flavin-containing] B; assay: Inhibitory constant against monoamine Oxidase (MAO-B); Not active
[7] = target: T1, Amine oxidase [flavin-containing] B; assay: Monoamine oxidase B Inactivation property expressed as inactivation constant (K inact); Not active
[8] = target: T1, Amine oxidase [flavin-containing] B; assay: Inhibitory constant against monoamine Oxidase(MAO-B) was determined at a concentration of 50-100 uM
[9] = target: T1, Amine oxidase [flavin-containing] B; assay: MAO-B Inactivation property expressed as inactivation constant (K inact) was determined at a concentration of 50-100 uM
[10] = target: T1, Amine oxidase [flavin-containing] B; assay: Monoamine oxidase B Inactivation property expressed as inactivation constant (K inact) was determined at a concentration of 300-1500 uM
[11] = target: T1, Amine oxidase [flavin-containing] B; assay: Inhibitory constant against monoamine Oxidase(MAO-B) was determined at a concentration of 300-1500 uM

Row | SMILES | Ki [1] [µM] | kinact [2] [s⁻¹] | Vmax [3] | Km [4] [µM] | other results
1 | C=CCN1CC=C(c2ccccc2)CC1 | 268 | 0.000483 | – | – | –
2 | C#CC1=CCN(C)CC1 | 154 | – | 684 | 861 | kinact [5]: 0.000833 s⁻¹
3 | C1=C(c2ccccc2)CCN(C2CCC2)C1 | – | – | – | – | Ki [6]: Not Active; kinact [7]: Not Active
4 | CN1CC=C(C#Cc2ccccc2)CC1 | 820 | – | – | – | kinact [5]: 0.00533 s⁻¹
5 | C#CCN1CC=C(c2ccccc2)CC1 | – | – | – | – | Ki [8]: 172 µM; kinact [9]: 0.004 s⁻¹
6 | CN1CC=C(c2ccccc2)CC1 | – | – | 204 | 390 | –
7 | CCCN1CC=C(c2ccccc2)CC1 | – | – | 7 | 2000 | kinact [10]: 0.001 s⁻¹; Ki [11]: 5 mM
8 | C1=C(c2ccccc2)CCN(C2CCCC2)C1 | 173 | 0.00075 | – | – | –
9 | C=CC1=CCN(C)CC1 | 330 | 0.00133 | 190 | 80 | –
